Among the data in ChEMBL document CHEMBL4411275, “Design, synthesis and biological evaluation of quinoline-indole derivatives as anti-tubulin agents targeting the colchicine binding site” (Eur J Med Chem, 2019) are Activity, IC50 and inhibition values, retold here.

Assay [1] relates to K562. In words: Induction of mitochondrial membrane potential loss in human K562 cells assessed as intact mitochondrial membrane at 4 nM after 48 hrs by JC-1 dye-based flow cytometric analysis (RVB = 93.17%). Background: In flow cytometry, cells or beads pass a laser one at a time.
For the next assay, the system named is A549. In words: Antiproliferative activity against human A549 cells after 72 hrs by MTT assay. In kind it is functional, cell-based. The settings on record: A549, 72 h. The method, boiled down: (§1)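 Cells preincubated 24 h at 37 °C, 5% CO₂. Compounds added at several concentrations in medium with 0.1% DMSO for 72 h. MTT (5 mg/mL in PBS) then added for 4 h, and optical density read at 490 nm. IC50 taken from dose-response curves; mean ± SD of at least three independent experiments.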
A general note: Formazan colour is commonly taken as a measure of viable cells.

Assay [2] has as its system K562. In words: Induction of apoptosis in human K562 cells at 4 nM after 48 hrs by Annexin-V/propidium iodide staining-based flow cytometric analysis (reference value: 5.96%).
Another assay concerns L02. Description: Antiproliferative activity against human LO2 cells after 72 hrs by MTT assay. The settings on record: L02, 72 h. It is filed as cell-based. In a few lines: as §1
The test system of assay [3] is H22 (Mus musculus). Description: Antitumor activity against mouse H22 cells xenografted in ICR mouse assessed as reduction in tumor weight at 10 mg/kg/day, iv for 21 days relative to control. Also noted: scale not given: the % may be the effect or the level left.
The nature of assay [4]: Antiproliferative activity against human taxol-resistant HCT8/T cells after 72 hrs by MTT assay. It is filed as functional. The conditions noted are these: HCT-8, 72 h. The method, boiled down: as §1
A further assay deals with Tubulin (Homo sapiens) (UniProt P68371+Q9H4B7+P0DPH7+P68366+Q13509+Q71U36+P04350+Q3ZCM7+P07437+P68363+Q9BQE3+Q6PEY2+Q13885+Q9BVA1+Q9BUF5). In words: Induction of microtubule disruption in human K562 cells after 24 hrs by DAPI staining-based fluorescence assay. It is filed as cell-based. The method, boiled down: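 K562 cells exposed 24 h to 1, 2 or 4 nM compound or 0.1% DMSO. Fixed in 4% paraformaldehyde and blocked 20 min with goat serum at room temperature. Incubated with anti-α-tubulin monoclonal antibody for 2 h at 37 °C, then fluorescent antibody, with DAPI nuclear counterstain. Imaged by confocal microscopy.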

The test system of another assay is K562/VCR. Description: Antiproliferative activity against human VCR-resistant K562/VCR cells after 72 hrs by MTT assay. In kind it is functional, cell-based. The method, boiled down:
as §1

In assay [5] the test system is K562. In words: Cell cycle arrest in human K562 cells assessed as accumulation of cells at G1 phase at 1 nM after 48 hrs by propidium iodide staining-based flow cytometric analysis (reference value: 69.57%). It is filed as functional.
Another assay concerns the target Tubulin (Sus scrofa) (UniProt P02554+P02550). Description: Inhibition of [3H]-colchicine binding to biotinylated porcine tubulin at 5 uM after 2 hrs by SPA relative to control. It is filed as protein assay. The method, boiled down: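 Scintillation proximity assay: 0.08 μM [3H]colchicine incubated with biotinylated porcine tubulin (0.5 μg) and test compound for 2 h at 37 °C in 80 mM PIPES pH 6.8, 1 mM EGTA, 10% glycerol, 1 mM MgCl2, 1 mM GTP. Streptavidin SPA beads then added, and bound radioactivity counted by scintillation counter.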

The subject of assay [6] is K562. In words: Induction of mitochondrial membrane potential loss in human K562 cells assessed as collapsed mitochondrial membrane at 2 nM after 48 hrs by JC-1 dye-based flow cytometric analysis (RVB = 6.17%).
The subject of assay [7] is K562. In words: Cell cycle arrest in human K562 cells assessed as accumulation of cells at G2 phase at 1 nM after 48 hrs by propidium iodide staining-based flow cytometric analysis (reference value: 10.51%). In kind it is functional.
The test system of assay [8] is K562. In words: Cell cycle arrest in human K562 cells assessed as accumulation of cells at S phase at 1 nM after 48 hrs by propidium iodide staining-based flow cytometric analysis (reference value: 19.93%). It is filed as functional.
The subject of a further assay is MDA-MB-231. In words: Antiproliferative activity against human MDA-MB-231 cells after 72 hrs by MTT assay. In kind it is functional, cell-based. The conditions noted are these: MDA-MB-231, 72 h. The method, boiled down:
as §1

The test system of a further assay is A549/TR. In words: Antiproliferative activity against human taxol-resistant A549/TR cells after 72 hrs by MTT assay. In kind it is functional, cell-based. In a few lines:
as §1

Assay [9] relates to K562. Description: Cell cycle arrest in human K562 cells assessed as accumulation of cells at G1 phase at 4 nM after 48 hrs by propidium iodide staining-based flow cytometric analysis (reference value: 69.57%). In kind it is functional.
In assay [10] the test system is H22 (Mus musculus). In words: Antiproliferative activity against mouse H22 cells after 72 hrs by MTT assay. The conditions noted are these: H22, 72 h.

Chain of Tubulin (Sus scrofa) (P02550 whole entry, looked up): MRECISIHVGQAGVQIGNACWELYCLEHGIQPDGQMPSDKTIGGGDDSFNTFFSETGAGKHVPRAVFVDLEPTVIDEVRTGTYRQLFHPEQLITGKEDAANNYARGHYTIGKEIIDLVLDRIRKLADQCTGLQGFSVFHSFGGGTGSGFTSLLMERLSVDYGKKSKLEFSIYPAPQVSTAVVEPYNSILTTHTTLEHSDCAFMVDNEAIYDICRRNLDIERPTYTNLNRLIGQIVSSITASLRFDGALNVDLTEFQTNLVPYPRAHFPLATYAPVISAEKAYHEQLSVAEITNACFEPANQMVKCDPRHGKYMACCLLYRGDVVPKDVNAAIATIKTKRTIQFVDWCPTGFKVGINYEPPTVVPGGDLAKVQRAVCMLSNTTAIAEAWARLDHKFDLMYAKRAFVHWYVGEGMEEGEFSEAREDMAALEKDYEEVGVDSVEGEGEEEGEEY
Chain of Tubulin (Sus scrofa) (P02554 whole entry, looked up): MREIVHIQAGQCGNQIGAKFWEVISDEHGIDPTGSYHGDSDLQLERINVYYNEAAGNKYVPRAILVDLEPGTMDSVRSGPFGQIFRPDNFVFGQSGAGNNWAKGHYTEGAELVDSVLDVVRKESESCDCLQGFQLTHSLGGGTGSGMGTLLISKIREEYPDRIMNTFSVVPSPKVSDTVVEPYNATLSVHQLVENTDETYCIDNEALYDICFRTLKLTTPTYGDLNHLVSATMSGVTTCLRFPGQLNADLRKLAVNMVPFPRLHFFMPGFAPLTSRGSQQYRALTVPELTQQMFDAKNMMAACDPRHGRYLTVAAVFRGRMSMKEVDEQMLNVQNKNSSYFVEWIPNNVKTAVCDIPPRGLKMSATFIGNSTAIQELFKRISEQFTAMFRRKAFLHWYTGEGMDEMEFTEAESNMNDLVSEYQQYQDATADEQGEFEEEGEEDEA

Take `C=C(c1ccc2c(ccn2CO)c1)c1cc(C)nc2ccccc12`: the Activity in the assay on K562 [1] is 26.27%; with K562 [2] it was 72.8%; with H22 (Mus musculus) [3], 48.8%; on Tubulin (Homo sapiens) it was “Dose-dependent effect”; in the assay on K562 [5], 60.18%; in the assay on K562 [6], 45.1%. The Activity came out at 12.44% with K562 [7], 27.38% in the assay with K562 [8] and 45.79% in the assay with K562 [9]. The IC50 (in general, the concentration needed to halve the response being measured) in the assay with A549 is 0.009 µM; in the assay with L02, 0.048 µM; in assay [4], 0.088 µM; in the assay with K562/VCR it was 0.031 µM; in the assay on MDA-MB-231, 0.006 µM; in the assay with A549/TR, 0.119 µM. Further, the IC50 in the assay with H22 (Mus musculus) [10] was 0.006 µM. Further, the inhibition (in general, how much of the control response was suppressed) at Tubulin (Sus scrofa) is 90.5%.
